Assay results from ChEMBL document CHEMBL3872262, “Synthesis of novel C4-benzazole naphthalimide derivatives with potent anti-tumor properties against murine melanoma” (Bioorg Med Chem, 2017).
pIC50: −log10 of the molar value. Active and inactive are the calls of the source. The rule behind the calls is not given here.

Experiments:
B16-F10 = experiment: Antitumor activity against mouse B16F10 cells implanted in C57BL/6 mouse assessed as reduction in lung metastasis at 2 mg/kg, ip administered daily for 1 to 14 days by microscopic method; format: functional, organism-based
How it was run: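 Female C57BL/6 mice, 6–8 weeks old, injected via tail vein with 2x10^5 B16F10 cells on day 0. Dosing 2 mg/kg ip daily on days 1–14, in 5% DMSO vehicle, with a vehicle control group. Total black lung nodules counted under microscopy on day 14, n=11/group.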

Homo sapiens [1] = organism: Homo sapiens; experiment: Inhibition of topoisomerase 2 (unknown origin) assessed as DNA intercalation at 10 uM using supercoiled pHOT-1 DNA as substrate measured after 30 mins by agarose gel electrophoresis
How it was run: (§1)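 Topoisomerase II drug screening kit. Supercoiled pHOT-1 plasmid incubated with topoisomerase II enzyme plus compound at 37 °C for 30 min, with 100 μM etoposide as positive control. Stopped with 10% SDS, then proteinase K for 15 min at 37 °C. Run on 1% agarose gel, stained with EtBr and viewed under UV.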

Mus musculus = experiment: Toxicity in C57BL/6 mouse assessed as change in body weight at 2 mg/kg, ip administered daily for 9 days measured during compound dosing; format: organism-based; conditions: in vivo, 216 h
How it was run: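 Female C57BL/6 mice, n=5/group, given 2 mg/kg ip daily in 5% DMSO vehicle, with a vehicle control group. Body weights recorded on set days over a 9-day study.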

[2] = Cytotoxicity against mouse B16F10 cells measured after 2 days by MTS assay; conditions: B16-F10, 48 h
Homo sapiens [3] = organism: Homo sapiens; experiment: Inhibition of topoisomerase 2 (unknown origin) assessed as DNA intercalation at 100 uM using supercoiled pHOT-1 DNA as substrate measured after 30 mins by agarose gel electrophoresis; how it was run: as §1

inhibition (Homo sapiens [1])	inhibition (Homo sapiens [3])	SMILES	Activity (B16-F10)	Activity (Mus musculus)	pIC50 [2]
Active	–	CN(C)CCN1C(=O)c2cccc3c(-c4nc5ccccc5o4)ccc(c23)C1=O	Active	Non-Toxic	5.11
Active	Active	CN(C)CCN1C(=O)c2cccc3c(-c4nc5ccccc5s4)ccc(c23)C1=O	Active	Non-Toxic	5.35
–	–	CN(C)CCN1C(=O)c2cccc3cc(N)cc(c23)C1=O [AMONAFIDE]	–	–	5.17
